Assay outcomes (PubChem BioAssay)
RGS4 block – inhibitors of human RGS4; HEK293 M3R/RGS4 inducible, Fluo-4 calcium flux; stronger effect = higher value; triggered by carbachol at its EC20; B-score at 10 µM; 310,000 compounds, 0.45% hits;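 active = B-score, a plate-corrected calcium signal, over three deviations above library mean, with baseline fluorescence within five deviations of library mean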;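 note: RGS4 expression induced by doxycycline in cells with stable M3 receptor; B-score is computed from the integrated fluorescence ratio over baseline after carbachol; higher B-score means a larger calcium signal and so more RGS4 inhibition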
Target sequence (P49798 whole entry, looked up): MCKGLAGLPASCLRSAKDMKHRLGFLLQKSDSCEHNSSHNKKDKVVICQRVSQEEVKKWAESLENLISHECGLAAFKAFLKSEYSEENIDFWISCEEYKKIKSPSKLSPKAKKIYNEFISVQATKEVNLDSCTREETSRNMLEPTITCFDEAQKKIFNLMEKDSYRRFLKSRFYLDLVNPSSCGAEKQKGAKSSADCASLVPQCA
MrgX1 allo act – allosterically activates human MrgX1 receptor signaling; Q96LB2; B-score at 10 µM; 310,000 compounds, 0.63% hits; MrgX1-HEK293, Fluo-4 calcium flux, FDSS; stronger effect = higher value;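 active = plate-corrected calcium response at least 3 library SD above typical, normal starting fluorescence, not activating the receptor alone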;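 note: compound read alongside a low EC10 to EC30 dose of BAM8-22 agonist; peak minus trough fluorescence over baseline measured at the second addition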
Target sequence (Q96LB2 whole entry, looked up): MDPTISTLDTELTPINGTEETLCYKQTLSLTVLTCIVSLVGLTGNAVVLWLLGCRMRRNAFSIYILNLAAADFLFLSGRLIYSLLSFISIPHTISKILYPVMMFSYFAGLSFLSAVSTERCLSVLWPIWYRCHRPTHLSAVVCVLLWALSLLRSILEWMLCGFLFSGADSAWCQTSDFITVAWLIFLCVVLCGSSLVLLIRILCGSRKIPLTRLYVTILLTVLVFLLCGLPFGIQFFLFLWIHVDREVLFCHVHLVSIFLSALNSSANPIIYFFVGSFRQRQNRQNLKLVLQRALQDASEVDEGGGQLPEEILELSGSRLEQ
MrgX1 antagonist – antagonists of human MrgX1 receptor. Q96LB2. MRGX1-HEK293 calcium flux, Fluo-4, BAM8-22 antagonism; stronger effect = lower value. B-score at 10 µM. 310,000 compounds, 1.3% hits;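 active = calcium-response B-score plate-corrected more than 3 library SD below zero, starting fluorescence within 5 deviations, no agonist response on first addition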;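 note: peak minus trough fluorescence over baseline after final BAM8-22 challenge near maximal dose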
MrgX1 agonist – activates human MrgX1 receptor signaling. Q96LB2. B-score at 10 µM. 310,000 compounds, 0.44% hits. MrgX1-HEK293 cells, Fluo-4 calcium fluorescence, agonist mode; stronger effect = higher value;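 active = calcium response B-score plate-corrected fluorescence ratio at least 3 library SD, with starting fluorescence B-score inside 5 SD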
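Test system: Stable human MrgX1 HEK293 cell line | Schedule: Overnight plating before 1 h dye loading | Read-out basis: Baseline-normalised fluorescence change ratio, B-scored | Detection: Kinetic calcium dye fluorescence, Fluo-4 NW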
RGS4 pot – potentiators or activators of RGS4. HEK293 M3R/inducible RGS4, carbachol calcium flux Fluo4; stronger effect = lower value. B-score at 10 µM. 310,000 compounds, 0.92% hits. AID 463111;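 active = B-score of the integrated calcium signal more than 4 SD below the library mean, with starting fluorescence not abnormally high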;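 note: negative B-score means reduced calcium response which marks RGS4 activation or potentiation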
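Material: M3R-expressing HEK293 line, RGS4 induced by doxycycline | Schedule: Overnight RGS4 induction, 30 min dye load 37 °C, 20 min compound RT | Measured by: Fluo4 fluorescence kinetic imaging of calcium | Read-out: Integrated calcium ratio converted to B score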
RGS4 inh valid – RGS4 inhibitor validation; AID 492999; HEK293 M3R/RGS4, carbachol calcium Fluo-4 fluorescence; carbachol added at its EC20; 0 = buffer wells, 100 = carbachol control; 1,700 compounds, 65% hits; shares compounds with RGS4 block; calcium response, % at 10 µM;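 active = duplicate-averaged calcium response above the buffer-only control mean plus 5 SD of those controls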;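 note: integrated fluorescence ratio F max minus min over baseline F0; higher response in RGS4-induced cells means RGS4 inhibition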
M3R Ca ctr – checks RGS4 inhibitor effects in non-induced HEK293 M3R cells; shares compounds with RGS4 block; carbachol calcium Fluo-4; submaximal (EC20) carbachol stimulus; buffer wells 0%, carbachol control wells 100%; activity (percent), % at 10 µM; 1,900 compounds, 20% hits; AID 493000; call rule not given here;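 note: RGS4 induction absent so cells express M3R without RGS4; higher means more calcium signal and flags a non-specific hit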
M3R basal Ca ctr – second RGS4 inhibitor counter-screen in uninduced cells lacking carbachol | shares compounds with RGS4 block | HEK293 M3R/RGS4 non-induced, Fluo-4 calcium, no carbachol; normalised: buffer wells 0%, carbachol wells 100% | calcium response (agonist-mode artifact), % at 10 µM | 1,900 compounds, 22% hits | AID 493001;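 active = duplicate-averaged calcium rise in uninduced cells above buffer wells' mean plus 5 SD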
Numbers without * were called inactive. Most compounds without a hit are left out; they make up all but 3.5% or so of the library.

Screening O=C(CSCC(=O)N1CCCCC1)Nc1nc(-c2ccc(Cl)s2)cs1 returned RGS4 block 9.34*, MrgX1 allo act inactive, MrgX1 antagonist inactive, MrgX1 agonist inactive, RGS4 pot inactive, RGS4 inh valid inactive, M3R Ca ctr inactive and M3R basal Ca ctr inactive.
`Nc1nn2cc(-c3ccc(Br)cc3)nc2c2ccccc12` gave RGS4 block 6.95*, MrgX1 allo act inactive, MrgX1 antagonist inactive, MrgX1 agonist inactive, RGS4 pot inactive, RGS4 inh valid 10.0%*, M3R Ca ctr inactive and M3R basal Ca ctr inactive.
C[C@@H]1CC[C@@]2(O[C@@H](CCO)C[C@@H](O)[C@@H]2O)O1 was read as RGS4 block inactive, MrgX1 allo act inactive, MrgX1 antagonist inactive, MrgX1 agonist inactive and RGS4 pot inactive.
For COc1ccc(S(=O)(=O)Nc2ccc(O)c3ccccc23)cc1 the results were RGS4 block 6.84*, MrgX1 allo act inactive, MrgX1 antagonist inactive, MrgX1 agonist inactive, RGS4 pot inactive, RGS4 inh valid 10.5%*, M3R Ca ctr inactive and M3R basal Ca ctr inactive.
`Cc1[nH]n(-c2ncc(-c3ccccc3)s2)c(=O)c1C(c1ccc(Cl)cc1)C(C#N)C#N` (stereo not given) gave RGS4 block 13.7*, MrgX1 allo act inactive, MrgX1 antagonist -5.32*, MrgX1 agonist inactive, RGS4 pot inactive, RGS4 inh valid 70.5%*, M3R Ca ctr inactive and M3R basal Ca ctr 52.5%*.
`O=C1N=C2SCCN2/C1=C\c1ccc(Cl)cc1` gave RGS4 block 25.2*, MrgX1 allo act inactive, MrgX1 antagonist inactive, MrgX1 agonist inactive, RGS4 pot inactive, RGS4 inh valid 85.0%*, M3R Ca ctr inactive and M3R basal Ca ctr inactive.
For Nc1nc(Nc2ccccc2)nc2c1ncn2[C@@H]1O[C@H](CO)[C@@H](O)[C@H]1O the results were RGS4 block 6.18*, MrgX1 allo act 6.45*, MrgX1 antagonist inactive, MrgX1 agonist inactive, RGS4 pot inactive, RGS4 inh valid 23.5%*, M3R Ca ctr inactive and M3R basal Ca ctr 357.0%*.
COc1ccccc1OCC(=O)Nc1nnc(C2CCCC2)s1 was read as RGS4 block inactive, MrgX1 allo act inactive, MrgX1 antagonist inactive, MrgX1 agonist inactive and RGS4 pot inactive.
For CC(NCC(O)COC1CCC(C(C)(C)C)CC1)c1ccccc1 (stereo not given) the results were RGS4 block 10.3*, MrgX1 allo act inactive, MrgX1 antagonist inactive, MrgX1 agonist inactive, RGS4 pot inactive, RGS4 inh valid 5.0%*, M3R Ca ctr inactive and M3R basal Ca ctr inactive.
For Brc1ccc(Nc2ncnc3[nH]ncc23)cc1 the results were RGS4 block inactive, MrgX1 allo act inactive, MrgX1 antagonist inactive, MrgX1 agonist inactive and RGS4 pot inactive.
`COc1cc2c(cc1OC)CC(C(=O)NCc1ccccc1)NC2` (stereo not given) gave RGS4 block inactive, MrgX1 allo act inactive, MrgX1 antagonist inactive, MrgX1 agonist inactive and RGS4 pot inactive.
Screening CCOc1ccc(CCNC(=O)C2=C(C)C(=O)OC23CCCCC3)cc1OCC returned RGS4 block inactive, MrgX1 allo act inactive, MrgX1 antagonist inactive, MrgX1 agonist inactive and RGS4 pot inactive.
For CC(=O)C1=C(O)C(=O)N(c2ccc(Br)cn2)C1c1ccc(Br)cc1 (stereo not given) the results were RGS4 block inactive, MrgX1 allo act inactive, MrgX1 antagonist inactive, MrgX1 agonist inactive and RGS4 pot inactive.
`Cc1ccc2c(c1)C(c1ccccc1)N(C(=O)c1ccc3c(c1)OCO3)CC(=O)N2` (stereo not given) gave RGS4 block inactive, MrgX1 allo act inactive, MrgX1 antagonist inactive, MrgX1 agonist inactive and RGS4 pot inactive.
CCCCn1c(N)c(N(CC(C)C)C(=O)CSCc2c(C)noc2C)c(=O)[nH]c1=O was read as RGS4 block inactive, MrgX1 allo act inactive, MrgX1 antagonist inactive, MrgX1 agonist inactive and RGS4 pot inactive.
For COCCNC(=O)c1ccc(CN2CCc3ccccc3C2)cc1 the results were RGS4 block inactive, MrgX1 allo act inactive, MrgX1 antagonist inactive, MrgX1 agonist inactive and RGS4 pot inactive.
For CCOC(=O)CN(C)C(=O)CCc1nnc(-c2ccc(-c3ccccc3)cc2)o1 the results were RGS4 block inactive, MrgX1 allo act inactive, MrgX1 antagonist inactive, MrgX1 agonist inactive and RGS4 pot inactive.
Screening O=c1[nH]c(NCCO)nc2c1C1(CCCC1)Cc1ccccc1-2 returned RGS4 block 8.4*, MrgX1 allo act inactive, MrgX1 antagonist inactive, MrgX1 agonist inactive, RGS4 pot inactive, RGS4 inh valid 43.0%*, M3R Ca ctr 70.0%* and M3R basal Ca ctr 22.5%*.
Screening C/C(CCc1oc2c(Br)cc(Br)cc2c1-c1ccc(C)o1)=N\O returned RGS4 block 11.4*, MrgX1 allo act inactive, MrgX1 antagonist inactive, MrgX1 agonist inactive, RGS4 pot inactive, RGS4 inh valid inactive, M3R Ca ctr inactive and M3R basal Ca ctr inactive.
For CC(C)C(NC(=O)c1ccccc1NC(=O)c1ccccc1)C(=O)NCCCn1ccnc1 (stereo not given) the results were RGS4 block inactive, MrgX1 allo act inactive, MrgX1 antagonist inactive, MrgX1 agonist inactive and RGS4 pot inactive.
For Cc1ccc(-c2cc(-c3ccccc3[N+](=O)[O-])[nH]n2)c(O)c1 the results were RGS4 block inactive, MrgX1 allo act inactive, MrgX1 antagonist inactive, MrgX1 agonist inactive, RGS4 pot inactive, M3R Ca ctr inactive and M3R basal Ca ctr inactive.
